We go through 8 compounds from ChEMBL document CHEMBL4130607, “Sodium-Periodate-Mediated Harringtonine Derivatives and Their Antiproliferative Activity against HL-60 Acute Leukemia Cells” (J Nat Prod, 2018).

The structures appear in SMILES notation.

One data set concerns HL-60. The experiment in a line: Antiproliferative activity against human HL60 cells after 62 hrs by MTS assay. Type of data set: functional, cell-based. Conditions: HL-60, 62 h. The gist of the method:
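HL-60 cells kept in RPMI-1640 with 10% heat-inactivated FBS, penicillin/streptomycin, 37 °C, 5% CO2. Seeded at 2.0 × 10^4 cells/mL with increasing compound concentrations for 62 h. MTS reagent added, formazan absorbance read at 492/620 nm after 2 h. IC50 from linear regression of viability against log concentration. Mean ± SD of triplicate tests.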
A general note: Tetrazolium dyes change colour on reduction, which living cells bring about.

Data set [1] can be described thus: Drug uptake in human HL60 cells at 1 uM after 3 hrs by indirect competitive ELISA. To be noted: hl-60, 3 h. Type of data set: ADME, cell-based. An outline of the steps: (§1)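 HL-60 cells at 5.0 × 10^5 cells/mL were preincubated 1 h, then exposed to compound (final 1, 10 or 100 μM) for 3 h. Cells were washed three times in PBS and lysed in RIPA buffer on ice for 20 min. Cleared supernatant was run in icELISA: HT–HSA coated plate, competition with mAb 1D2, HRP anti-mouse IgG, ABTS, A405. Result given as ng per 5 × 10^6 cells and uptake rate %.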
On the technique in general: An ELISA detects its analyte on a solid surface through an enzyme-linked reagent.

Data set [2] is described as follows: Drug uptake in human HL60 cells at 10 uM after 3 hrs by indirect competitive ELISA. To be noted: hl-60, 3 h. It counts as ADME, cell-based. The gist of the method:
as §1

The nature of data set [3]: Drug uptake in human HL60 cells at 100 uM after 3 hrs by indirect competitive ELISA. Type of data set: ADME, cell-based. Conditions: hl-60, 3 h. The gist of the method: as §1

Take `COC1=C[C@]23CCC(=O)N2CCc2cc4c(cc2[C@@H]3[C@@H]1OC(=O)[C@@](O)(CCC(C)(C)O)CC(=O)O)OCO4`: the IC50 (as a rule, the concentration that gives 50% inhibition) in the data set with HL-60 is greater than 100 µM. Take `COC(=O)C[C@](O)(CCC(C)(C)O)C(=O)O[C@@H]1C(OC)=C[C@]23CCC(=O)N2CCc2cc4c(cc2[C@H]13)OCO4`: the results for the Drug uptake in data set [1], in data set [2] and in data set [3] were 0.09%, 0.02% and 0.02%, respectively. Also, the IC50 with HL-60 is greater than 100 µM. For `COC1=C[C@]23CCCN2C(=O)c2cc4c(cc2[C@@H]3[C@@H]1OC(=O)[C@@](O)(CCC(C)(C)O)CC(=O)O)OCO4`, the IC50 with HL-60 was greater than 100 µM. In the case of `COC(=O)C[C@](O)(CCC(C)(C)O)C(=O)O[C@@H]1C(OC)=C[C@]23CCCN2C(=O)c2cc4c(cc2[C@H]13)OCO4`, the IC50 in the data set with HL-60 was greater than 100 µM. Still for that read-out and setting: to `COC1=C[C@]23CCCN2CCc2cc4c(cc2[C@@H]3[C@@H]1OC(=O)[C@@](O)(CCC(C)(C)O)CC(=O)O)OCO4` belongs greater than 100 µM; to `COC1=C[C@]23CCCN2CCc2cc4c(cc2[C@@H]3[C@@H]1O)OCO4` [CEPHALOTAXINE], 61.2 µM. For `COC(=O)C[C@](O)(CCC(C)(C)O)C(=O)O[C@@H]1C(OC)=C[C@]23CCCN2CCc2cc4c(cc2[C@H]13)OCO4` [HARRINGTONINE], the Drug uptake in data set [1] is reported as 3.34%; in data set [2] it was 0.61%; in data set [3], 0.35%. Besides, the half-maximal inhibitory concentration (IC50) with HL-60 was 0.047 µM. Consider `COC(=O)C[C@](O)(CCCC(C)(C)O)C(=O)O[C@@H]1C(OC)=C[C@]23CCCN2CCc2cc4c(cc2[C@H]13)OCO4` [OMACETAXINE MEPESUCCINATE], for which, in the data set with HL-60, the IC50 was 0.022 µM.
